# According to ChEMBL document CHEMBL1287654, “Anticancer activity of N-bis(trifluoromethyl)alkyl-N'-(polychlorophenyl) and N'-(1,2,4-triazolyl) ureas” (2010):
# Legend:
# Format in all cases: functional
# [1] = system: SF-539; test: Growth inhibition of human SF539 cells after 48 hrs by sulforhodamine B assay; details: SF-539, 48 h
# Outline: (§1)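 NCI 60-cell-line main test over a five-log dose range. GI50 is the molar concentration giving half-growth inhibition, reported as log molar. Subpanel values are median GI50 across that subpanel's lines. Where 50% inhibition was not reached within the tested interval, the highest tested concentration was used.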
# [2] = Growth inhibition of human ovarian cancer cell after 48 hrs by sulforhodamine B assay; details: Cancer cell lines
# Outline: (§2)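 Subpanel median growth inhibitory concentration: the average sensitivity of each tumor-type subpanel of the NCI 60-cell-line panel, derived from per-cell-line GI50 values. GI50 values came from a five log dose range and are expressed as log molar concentration for 50% net growth inhibition.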
# [3] = system: SK-MEL-2; test: Growth inhibition of human SK-MEL-2 cells after 48 hrs by sulforhodamine B assay; details: SK-MEL-2, 48 h; outline: as §1
# [4] = Growth inhibition of human prostate cancer cell after 48 hrs by sulforhodamine B assay; details: Cancer cell lines; outline: as §2
# [5] = Growth inhibition of human CNS cancer cell after 48 hrs by sulforhodamine B assay; details: Cancer cell lines; outline: as §1
# [6] = system: M14; test: Growth inhibition of human M14 cells after 48 hrs by sulforhodamine B assay; details: M14, 48 h; outline: as §1
# [7] = system: MDA-MB-435; test: Growth inhibition of human MDA-MB-435 cells after 48 hrs by sulforhodamine B assay; details: MDA-MB-435, 48 h; outline: as §1
# [8] = system: UACC-257; test: Growth inhibition of human UACC257 cells after 48 hrs by sulforhodamine B assay; details: UACC-257, 48 h
# Outline: (§3)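 NCI 60-cell-line main screen across nine tumor types, with five log dose range per compound. GI50 is the molar concentration giving half growth inhibition, reported as the log of the molar concentration that inhibits 50% net cell growth.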
# [9] = system: NCI/ADR-RES; test: Growth inhibition of human NCI/ADR-RES cells after 48 hrs by sulforhodamine B assay; outline: as §1
# [10] = system: SK-MEL-5; test: Growth inhibition of human SK-MEL-5 cells after 48 hrs by sulforhodamine B assay; details: SK-MEL-5, 48 h; outline: as §1
# [11] = Growth inhibition of human colon cancer cell after 48 hrs by sulforhodamine B assay; details: Cancer cell lines; outline: as §2
# [12] = system: PC-3; test: Growth inhibition of human PC3 cells after 48 hrs by sulforhodamine B assay; details: PC-3, 48 h; outline: as §1
# [13] = system: BT-549; test: Growth inhibition of human BT549 cells after 48 hrs by sulforhodamine B assay; details: BT-549, 48 h; outline: as §1
# [14] = system: K562; test: Growth inhibition of human K562 cells after 48 hrs by sulforhodamine B assay; details: K562, 48 h; outline: as §1
# [15] = Growth inhibition of human breast cancer cell after 48 hrs by sulforhodamine B assay; details: Cancer cell lines; outline: as §2
# [16] = system: SK-OV-3; test: Growth inhibition of human SKOV3 cells after 48 hrs by sulforhodamine B assay; details: SK-OV-3, 48 h; outline: as §1
# [17] = Growth inhibition of human renal cancer cell after 48 hrs by sulforhodamine B assay; details: Cancer cell lines; outline: as §2
# [18] = system: SF-268; test: Growth inhibition of human SF268 cells assessed as cell growth at 100 uM after 48 hrs by sulforhodamine B assay relative to control; details: SF-268, 48 h, read-out: Activity
# Outline: (§4)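 One-dose pre-test on MCF7, NCI-H460 and SF-268. Cells were inoculated and pre-incubated on a microtiter plate, then given a single 10^-4 M dose and incubated 48 h. Growth was read spectrophotometrically and expressed as percent of untreated control cells; negative values indicate cell kill.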
# [19] = system: OVCAR-4; test: Growth inhibition of human OVCAR4 cells after 48 hrs by sulforhodamine B assay; details: OVCAR-4, 48 h; outline: as §1
# [20] = system: HOP-92; test: Growth inhibition of human HOP92 cells after 48 hrs by sulforhodamine B assay; details: HOP-92, 48 h; outline: as §1
# [21] = system: SF-268; test: Growth inhibition of human SF268 cells after 48 hrs by sulforhodamine B assay; details: SF-268, 48 h; outline: as §1
# [22] = system: SN12C; test: Growth inhibition of human SN12C cells after 48 hrs by sulforhodamine B assay; outline: as §3
# [23] = Growth inhibition of human leukemia cell after 48 hrs by sulforhodamine B assay; outline: as §2
# [24] = Growth inhibition of human melanoma cell after 48 hrs by sulforhodamine B assay; outline: as §2
# [25] = system: HOP-62; test: Growth inhibition of human HOP62 cells after 48 hrs by sulforhodamine B assay; details: HOP-62, 48 h; outline: as §1
# [26] = system: OVCAR-3; test: Growth inhibition of human OVCAR-3 cells after 48 hrs by sulforhodamine B assay; details: OVCAR-3, 48 h; outline: as §1
# [27] = system: SNB-75; test: Growth inhibition of human SNB75 cells after 48 hrs by sulforhodamine B assay; details: SNB-75, 48 h; outline: as §3
# [28] = system: SNB-19; test: Growth inhibition of human SNB19 cells after 48 hrs by sulforhodamine B assay; details: SNB-19, 48 h; outline: as §3
# [29] = system: Malme-3M; test: Growth inhibition of human MALME-3M cells after 48 hrs by sulforhodamine B assay; outline: as §1
# [30] = system: A498; test: Growth inhibition of human A498 cells after 48 hrs by sulforhodamine B assay; details: A498, 48 h; outline: as §1
# [31] = system: OVCAR-5; test: Growth inhibition of human OVCAR5 cells after 48 hrs by sulforhodamine B assay; details: OVCAR-5, 48 h; outline: as §1
# [32] = system: IGROV-1; test: Growth inhibition of human IGROV1 cells after 48 hrs by sulforhodamine B assay; details: IGROV-1, 48 h; outline: as §1
# [33] = system: MCF7; test: Growth inhibition of human MCF7 cells after 48 hrs by sulforhodamine B assay; details: MCF7, 48 h; outline: as §1
# [34] = system: NCI-H460; test: Growth inhibition of human NCI-H460 cells assessed as cell growth at 100 uM after 48 hrs by sulforhodamine B assay relative to control; details: NCI-H460, 48 h, read-out: Activity; outline: as §4
# [35] = system: SR; test: Growth inhibition of human SR cells after 48 hrs by sulforhodamine B assay; outline: as §3
# [36] = system: SW-620; test: Growth inhibition of human SW620 cells after 48 hrs by sulforhodamine B assay; details: SW-620, 48 h; outline: as §3
# [37] = system: UO-31; test: Growth inhibition of human UO31 cells after 48 hrs by sulforhodamine B assay; details: UO-31, 48 h; outline: as §3
# [38] = system: A549; test: Growth inhibition of human A549 cells after 48 hrs by sulforhodamine B assay; details: A549, 48 h; outline: as §1
# [39] = system: MCF7; test: Growth inhibition of human MCF7 cells assessed as cell growth at 100 uM after 48 hrs by sulforhodamine B assay relative to control; details: MCF7, 48 h, read-out: Activity; outline: as §4
# [40] = system: HL-60(TB); test: Growth inhibition of human HL-60(TB) cells after 48 hrs by sulforhodamine B assay; details: HL-60, 48 h
# Outline: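 NCI 60-cell-line panel run over a five-log dose range. GI50 is reported as the log of the molar concentration giving 50% net cell-growth inhibition, from dose-response against untreated controls. Where that effect was not reached within the concentration interval, the highest tested concentration was used in the calculation.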
# [41] = system: NCI-H226; test: Growth inhibition of human NCI-H226 cells after 48 hrs by sulforhodamine B assay; details: NCI-H226, 48 h; outline: as §1
# [42] = system: CAKI-1; test: Growth inhibition of human Caki1 cells after 48 hrs by sulforhodamine B assay; details: CAKI-1, 48 h; outline: as §1
# [43] = system: COLO 205; test: Growth inhibition of human COLO205 cells after 48 hrs by sulforhodamine B assay; details: COLO 205, 48 h; outline: as §1
structure (smiles),measurement,setting,value
CC(NC(=O)Nc1cc(Cl)ccc1Cl)(C(F)(F)F)C(F)(F)F,GI50,[1],30.2 µM
same,GI50,[2],24 µM
same,GI50,[3],12.3 µM
same,GI50,[4],5.75 µM
same,GI50,[5],20 µM
same,GI50,[6],> 100 µM
same,GI50,[7],> 100 µM
same,GI50,[8],75.9 µM
same,GI50,[9],5.89 µM
same,GI50,[10],25.1 µM
same,GI50,[11],7.08 µM
same,GI50,[12],3.47 µM
same,GI50,[13],> 100 µM
same,GI50,[14],5.89 µM
same,GI50,[15],61.7 µM
same,GI50,[16],> 100 µM
same,GI50,[17],15.1 µM
same,growth at 100 µM,[18],50%
same,GI50,[19],10.7 µM
same,GI50,[20],6.92 µM
same,GI50,[21],72.4 µM
same,GI50,[22],8.71 µM
same,GI50,[23],9.12 µM
same,GI50,[24],36.3 µM
same,GI50,[25],63.1 µM
same,GI50,[26],4.17 µM
same,GI50,[27],4.07 µM
same,GI50,[28],> 100 µM
same,GI50,[29],17.8 µM
same,GI50,[30],> 100 µM
same,GI50,[31],> 100 µM
same,GI50,[32],17.8 µM
same,GI50,[33],11.7 µM
same,growth at 100 µM,[34],17%
same,GI50,[35],7.41 µM
same,GI50,[36],> 100 µM
same,GI50,[37],2.4 µM
same,GI50,[38],5.62 µM
same,growth at 100 µM,[39],34%
same,GI50,[40],17.4 µM
same,GI50,[41],19.5 µM
same,GI50,[42],19.1 µM
same,GI50,[43],4.17 µM
